Most compounds without a hit are left out; they make up all but 1.5% or so of the library.
Runt-SMMHC FRET: inhibitors of RUNX1 Runt–CBFb-SMMHC binding, primary screen, biochemical, FRET, Cerulean-Runt, Venus-CBFb-SMMHC, uHTS; Runt-related transcription factor 1 (Homo sapiens) + Core-binding factor subunit beta …; Cerulean-Runt/Venus-CBFb-SMMHC FRET ratio 530/480, 1 h; inhibition, % at 20 µM; 0.74% of 220,000 active;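 active = mean inhibition across duplicate retests at 20 µM reaching about 50%, limit read from the data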;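 note: 0% = DMSO wells and 100% = wells with excess untagged CBFb-SMMHC; inhibitors lower the FRET ratio by blocking Runt binding to CBFb-SMMHC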
Runt-CBFb FRET: inhibitors of RUNX1 Runt–CBFb binding, primary screen, biochemical, FRET, Cerulean-Runt, Venus-CBFb, uHTS | AID 1496, 2009 | inhibition, % at 20 µM | 0.46% of 220,000 active | Cerulean-Runt/Venus-CBFb FRET ratio 530/480, 1 h;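 active = inhibition over about 50% at 20 µM in the single-dose screen, limit read from the data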;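 note: 0% = DMSO wells and 100% = excess unlabeled CBFb competitor control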
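test system = Cerulean-tagged RUNX1 Runt domain (FRET donor) fusion protein | reagent = Venus-CBFb binding partner, 100 nM | incubation = protein complex preformed 1 h, compound exposure 1 h, room temperature, dark | detection = FRET fluorescence | read-out basis = loss of energy transfer signal | controls = 5 µM unlabeled CBFb as full-inhibition high control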
Hck Nef HTS: inhibitors of Nef-activated human Hck kinase, primary screen, biochemical, Z-Lyte FRET, 384-well, Hck-YEEI; Tyrosine-protein kinase HCK (Homo sapiens), P08631; Recombinant Hck-YEEI plus Nef, Z-Lyte FRET kinase assay; inhibition, % at 20 µM; 0.68% of 220,000 active; AID 463187, 2010;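 active = Hck-Nef kinase inhibition above about 50%, limit read from the data; inactive = inhibition below that limit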;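 note: 0% = DMSO with Hck plus Nef and 100% = Hck alone without Nef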
Target sequence (P08631 whole entry, looked up): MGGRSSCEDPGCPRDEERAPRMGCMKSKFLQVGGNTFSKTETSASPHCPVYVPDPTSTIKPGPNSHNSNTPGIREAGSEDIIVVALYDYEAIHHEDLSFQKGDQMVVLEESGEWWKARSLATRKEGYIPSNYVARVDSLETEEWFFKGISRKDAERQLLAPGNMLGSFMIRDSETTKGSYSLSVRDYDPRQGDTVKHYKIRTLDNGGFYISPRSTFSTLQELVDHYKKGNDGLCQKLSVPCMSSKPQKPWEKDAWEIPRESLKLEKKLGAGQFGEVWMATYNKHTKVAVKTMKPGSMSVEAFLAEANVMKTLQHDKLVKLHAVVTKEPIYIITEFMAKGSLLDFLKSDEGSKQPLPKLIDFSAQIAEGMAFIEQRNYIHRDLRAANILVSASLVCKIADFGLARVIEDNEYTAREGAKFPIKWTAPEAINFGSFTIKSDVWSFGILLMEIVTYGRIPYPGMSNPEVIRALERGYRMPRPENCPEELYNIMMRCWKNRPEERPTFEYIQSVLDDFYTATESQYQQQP
CaV13 ICDI inh: Primary screen for inhibitors of IQ motif and Ca2+-dependent inactivation inhibitor domain binding in CACNA1D, Förster resonance energy transfer in living cells, …; HEK cells, CFP/YFP FRET ICDI-IQ, plate reader, 10 min; percent FRET-ratio fall versus neutral wells; 0.098% of 340,000 active; inhibition, % at 12.3 µM;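 active = mean replicate inhibition of at least 30% and at least 1% of replicates passing that level; inconclusive = only one of the two criteria is met; inactive = neither criterion is met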;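 note: 0% = median of the neutral control wells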
RanGTP-Impb inh: inhibitors of RanGTP-importin-beta interaction, primary screen, biochemical, FRET, CFP-Ran, YFP-importin-beta, homogeneous; Ran GTPase (GTP-bound) - importin-beta complex; cell-free CFP-Ran/YFP-importin-beta FRET ratio; inhibition, % (test concentration not listed); 1.1% of 300,000 active; AID 2216, 2009;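 active = more than half of the replicate wells show a fall in the fluorescence ratio signal beyond about 16%, limit read from the data, passing the limit was not always enough; inconclusive = exactly half of the replicate wells pass the set limit; inactive = fewer than half of replicates pass the limit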;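 note: 0% = DMSO wells and 100% = Ran loaded with GDP instead of GTP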
Starred values were filed as active, the others as inactive; ? = inconclusive; · = no result given.

SMILES | Runt-SMMHC FRET | Runt-CBFb FRET | Hck Nef HTS | CaV13 ICDI inh | RanGTP-Impb inh
Cc1ccc(S(=O)(=O)NC[C@H]2O[C@@H](n3ccc(N)nc3=O)[C@H](O)[C@@H]2O)s1 | · | · | · | -8 | ·
COc1ccc(/C=C/C(=O)c2cc(Cl)ccc2O)c(OC)c1 | -2 | 0 | 13 | -5 | 1
Clc1nc(NCCc2ccccc2)c2cn[nH]c2n1 | · | · | · | -5 | ·
CC(=O)N1CCc2c(sc(NC(=O)Cc3ccc(F)cc3)c2C#N)C1 | · | · | · | -4 | 2
COc1ccccc1C1CN(c2ccc(F)cc2F)N=C1c1cccs1 (centres undefined) | 83* | 16 | 47 | · | -10
Cc1ccc(S(=O)(=O)N2CCN(Cc3cc(=O)n4ccccc4n3)CC2)cc1C | · | · | · | -6 | ·
COc1ccc(-c2ccc(-c3noc(-c4cccs4)n3)c(OC)n2)cc1 | -68 | 10 | 13 | · | 30*
O=C(NCCC1CCCCN1S(=O)(=O)c1ccc(Cl)cc1)C(=O)NCCN1CCOCC1 (centres undefined) | · | · | · | -5 | -2
Cc1nc2ccccn2c1C(=O)NC1CCCC1 | 0 | 0 | 20 | -19 | 8
CCn1c(=O)c2sccc2n(Cc2ccccc2)c1=O | · | · | · | · | 6
O=c1[nH]c2cc3c(cc2cc1CN(Cc1nnnn1CC1CCCO1)C1CCCCC1)OCO3 (centres undefined) | 57* | 18 | 2 | -7 | -103
CCN(C(=O)c1cc2c(=O)n3ccccc3nc2s1)C1CCCCC1 | · | · | · | -3 | 5
CCOC(=O)/C(C#N)=C1/C=C(C)c2ccccc2N1 | 91* | 44 | 48 | -5 | 4
O=C(NNC(=S)NC(=O)c1ccccc1[N+](=O)[O-])c1ccccc1[N+](=O)[O-] | 2 | 3 | -1 | -7 | 1
COc1ccc([C@H]2CC(=O)C=C(c3ccccc3OC)C2)cc1OC | · | · | · | -9 | ·
COC(=O)c1scc2c(=O)cc(C(F)(F)F)[nH]c12 | 84* | 10 | -126 | 1 | 117*
COc1cc2c(C(=O)Nc3ccc4c(c3)OCO4)cn(CC(C)C)c(=O)c2cc1OC | 1 | -14 | 8 | · | 22*
COCCN(CCOC)c1cc(C)c(C#N)c2nc3ccccc3n12 | 63* | 53* | 6 | -3 | 57*
CCOc1ccc(-n2c3nc4ccccc4nc3c3c(=O)n(Cc4ccco4)cnc32)cc1 | · | · | -2 | · | ·
COc1ccc(C2c3ccc(O)cc3Oc3ncn(Cc4ccccc4)c(=N)c32)cc1OC (centres undefined) | 21 | 6 | -3 | -14 | 3
CCN1CCN(c2nc3ccccc3nc2C(C#N)C(=O)OCc2ccccc2)CC1 (centres undefined) | 47 | 26 | 0 | -6 | 20*
CCCCCCCCN1C(=O)[C@@H](CC(=O)NCc2ccccc2)C[C@@]2(C(=O)OC)C1=C[C@H](C1CCCC1)O[C@@H]2C | · | · | · | -5 | ·
COc1cccc(CNC(=O)COC(=O)CCCNC(=O)c2ccc(Cl)cc2)c1 | · | · | · | -5 | ·
Cc1cccn2c(=O)c3cc(C(=O)NC4CCCC4)c(=N)n(CC4CCCO4)c3nc12 (centres undefined) | · | · | · | 6 | 192*
COc1ccccc1N1CCN(S(=O)(=O)c2c(C)[nH]c(C)c2C(=O)N2CCCC2)CC1 | · | · | · | -8 | 4
SMILES | Runt-SMMHC FRET | Runt-CBFb FRET | Hck Nef HTS | CaV13 ICDI inh | RanGTP-Impb inh
N#CCC(=O)N/N=C/c1ccc(N2N=C(c3ccccc3)CC2c2ccccc2)cc1 (centres undefined) | · | · | · | -15 | 99*
O=C(/C=C/c1ccccc1)C1=C(O)C(=O)N(CCO)C1c1ccc2c(c1)OCO2 (centres undefined) | 1 | 1 | 11 | 34* | 0
N#C/C(=C/c1ccc(N2CCCCC2)o1)c1cccc(F)c1 | 4 | 6 | 0 | -8 | ?
CCc1ccc(-c2cc(C(F)(F)F)n3nc(C(=O)Nc4cnn(Cc5ccc(C)cc5)c4)cc3n2)s1 | -4 | -50 | 6 | · | 39*
COc1cc2ncnc(NCc3ccccc3C)c2cc1OC | 2 | -2 | 25 | -2 | -4
Cc1sccc1C1C(C#N)=C(N)SC(N)=C1C#N | 41 | 46 | 17 | · | 68*
COc1cc(C2C3=C(CCCC3=O)Nc3ccc4ncccc4c32)ccc1O (centres undefined) | 2 | 4 | -15 | -4 | -2
COc1ccc(Br)c(Cn2c(C)c(C(=O)NCc3ccc4c(c3)OCCO4)sc2=O)c1 | · | · | · | 47* | ·
Cc1ccc2nc3c(cc(C(=O)NC4CCCC4)c(=N)n3C3CCCCC3)c(=O)n2c1 | · | · | · | 14 | 182*
Cc1cc(N2C(=O)C(O)=C(C(=O)c3cc4ccccc4o3)C2c2ccc(Cl)cc2)no1 (centres undefined) | · | · | · | -16 | 4
Cn1c(=O)c2c(ncn2CCOc2cccc(Br)c2)n(C)c1=O | · | · | · | -18 | 0
CCOc1ccc(-n2nnnc2SCC(=O)Nc2cccc(O)c2)cc1 | · | · | · | -4 | 2
CCS(=O)(=O)N1CCN(C(=O)c2cccc3ccccc23)CC1 | · | · | · | -20 | 1
C=C(C)COc1ccc2c(C)c(CC(=O)OC)c(=O)oc2c1C | -8 | -1 | 3 | · | ·
OCCN(CCO)Cc1ccc(Br)cc1 | 4 | 1 | -2 | -7 | -4
Cc1cc(CNC(=O)c2ccc3c(c2)OCO3)c2ccccc2n1 | 1 | 0 | 6 | 152* | ?
COC(=O)C1CCN(c2cc(=O)n(Cc3ccc(F)cc3)c(=O)[nH]2)CC1 | -3 | -1 | -2 | -7 | 59*
COc1ccc(N2CCN(C(=O)c3ccc(Br)o3)CC2)cc1 | · | · | · | -5 | ·
COc1c(/C=N/NC(=O)c2ccncc2)c(CCN(C)C(C)=O)cc2c1OCO2 | -1 | 1 | 9 | -3 | 3
O=C(c1cnn(C(=O)c2ccccc2)c1)c1ccccc1O | 3 | 0 | 62* | -16 | 5
CC(CC(F)(F)F)N1CCC(n2nccc2NC(=O)CCCc2ccccc2)CC1 (centres undefined) | · | · | · | -5 | 57*
Cc1ccc(C(=O)NCC(=O)OCc2c(F)cccc2Cl)s1 | · | · | · | -3 | ·

Source: PubChem
